Measurements as given in ChEMBL document CHEMBL1143723, “Antiproliferative cardenolides of an Elaeodendron sp. from the Madagascar rain forest(1)” (J Nat Prod, 2007).
pIC50: −log10 of the molar value.

Experiments:
Type in all cases: functional, cell-based
[1] = tested on: A2780; assay: Antiproliferative activity against human A2780 cells
[2] = tested on: U-937; assay: Antiproliferative activity against human U937 cells
In short: (§1)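 Cultured human cancer lines (MDA-MB-435 breast, HT-29 colon, H522-T1 non-small cell, U937 histiocytic lymphoma) were exposed to compound, and growth was read by luminescence. The method follows an earlier report, with luminescence measured on a multilabel reader.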

[3] = Antiproliferative activity against human H522T1 cells; details: H522-T1; in short: as §1
[4] = tested on: MDA-MB-435; assay: Antiproliferative activity against human MDA-MB-435 cells; in short: as §1
[5] = tested on: HT-29; assay: Antiproliferative activity against human HT29 cells; in short: as §1

Row | Compound | pIC50 [1] | pIC50 [2] | pIC50 [3] | pIC50 [4] | pIC50 [5]
1 | CO[C@H]1CCO[C@@H](O[C@@H]2C=C3CC[C@@H]4[C@H](CC[C@]5(C)[C@@H](C6=CC(=O)OC6)CC[C@]45O)[C@@]3(C)C[C@H]2O)[C@H]1O | 5.60 |  |  |  | 
2 | CO[C@H]1CCO[C@H]2O[C@@H]3C=C4CC[C@@H]5[C@H](CC[C@]6(C)[C@@H](C7=CC(=O)OC7)CC[C@]56O)[C@@]4(C)C[C@H]3O[C@]21O [ELAEODENDROSIDE B] | 7.72 | 7.30 | 7.10 | 6.82 | 7.10
3 | CO[C@H]1CCO[C@H]2O[C@@H]3C=C4CC[C@@H]5[C@H](CC[C@]6(C)[C@@H](C7=CC(=O)OC7)[C@@H](OC(C)=O)C[C@]56O)[C@@]4(C)C[C@H]3O[C@]21O [ELAEODENDROSIDE F] | 6.72 |  |  |  | 
4 | CO[C@@H]1CCO[C@H]2O[C@@H]3C=C4CC[C@@H]5[C@H](CC[C@]6(C)[C@@H](C7=CC(=O)OC7)[C@@H](OC(C)=O)C[C@]56O)[C@@]4(C)C[C@H]3O[C@]21O [ELAEODENDROSIDE G] | 7.00 |  |  |  | 
5 | CO[C@@H]1C[C@@H](C)O[C@H]2O[C@@H]3C=C4CC[C@@H]5[C@H](CC[C@]6(C)[C@@H](C7=CC(=O)OC7)[C@@H](OC(C)=O)C[C@]56O)[C@@]4(C)C[C@H]3O[C@]21O [ELAEODENDROSIDE T] | 7.07 | 6.82 | 6.74 | 6.43 | 6.74
6 | CO[C@H]1CCO[C@@H](O[C@@H]2C=C3CC[C@@H]4[C@H](CC(=O)[C@]5(C)[C@@H](C6=CC(=O)OC6)CC[C@]45O)[C@@]3(C)C[C@H]2O)[C@H]1O [ELAEODENDROSIDE U] | 4.52 |  |  |  | 
